Active and inactive are the calls of the source. No cut-off for these calls is given here.
Legend:
[1] = target: T1, DCN1-like protein 1/NEDD8-conjugating enzyme Ubc12 (Homo sapiens, UniProt Q96GG9); assay: Inhibition of GST-tagged DCN1 PONY domain (unknown origin)/human N-terminal acetylated UBC12 (1 to 12 residues) protein-protein interaction incubated for 1 hr by HTRF analysis; format: protein assay
[2] = target: T1, DCN1-like protein 1/NEDD8-conjugating enzyme Ubc12; assay: Inhibition of biotinylated DCN1 PONY domain (unknown origin)/human N-terminal acetylated UBC12 (1 to 12 residues) protein-protein interaction incubated for 1 hr by TR-FRET analysis; format: protein assay
[3] = system: MGC-803; assay: Induction of ROS generation in human MGC-803 cells at 3 uM incubated for 24 hrs by DCFH-DA staining based flow cytometry analysis (reference value: 2%); format: functional
[4] = system: MGC-803; assay: Induction of ROS generation in human MGC-803 cells at 1 uM incubated for 24 hrs by DCFH-DA staining based flow cytometry analysis (reference value: 2%); format: functional
[5] = system: MGC-803; assay: Induction of ROS generation in human MGC-803 cells at 0.3 uM incubated for 24 hrs by DCFH-DA staining based flow cytometry analysis (reference value: 2%); format: functional
[6] = system: MGC-803; assay: Induction of ROS generation in human MGC-803 cells at 3 uM incubated for 24 hrs by DCFH-DA staining based flow cytometry analysis (reference value: 1.2%); format: functional
[7] = system: MGC-803; assay: Induction of ROS generation in human MGC-803 cells at 1 uM incubated for 24 hrs by DCFH-DA staining based flow cytometry analysis (reference value: 1.2%); format: functional
[8] = system: MGC-803; assay: Induction of ROS generation in human MGC-803 cells at 0.3 uM incubated for 24 hrs by DCFH-DA staining based flow cytometry analysis (reference value: 1.2%); format: functional
[9] = system: MGC-803; assay: Inhibition of cullin3 neddylation in UBC/DCN1 overactivated human MGC-803 cells incubated for 24 hrs by Western blot analysis; format: cell-based
Outline: (§1)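 Cells in 6-well plates were exposed to compound for 24 h. MGC-803 were grown in DMEM and KYSE70 in RPMI 1640, both with 10% FBS at 37 °C and 5% CO2. Lysates were made in RIPA with protease inhibitors and quantified by BCA. 30 μg protein was run on 8% SDS-PAGE and blotted to nitrocellulose. Primary antibodies were applied overnight at 4 °C, then HRP secondaries, with ECL and film detection. GAPDH was the loading control. Run three times.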

[10] = target: Cullin-1 (Homo sapiens) (UniProt Q13616); assay: Inhibition of cullin1 neddylation in UBC/DCN1 overactivated human MGC-803 cells at 0.3 to 10 uM incubated for 24 hrs by Western blot analysis; format: cell-based; conditions: dose 0.3-10 µM; outline: as §1
Sequence of Cullin-1 (Homo sapiens) (Q13616 whole entry): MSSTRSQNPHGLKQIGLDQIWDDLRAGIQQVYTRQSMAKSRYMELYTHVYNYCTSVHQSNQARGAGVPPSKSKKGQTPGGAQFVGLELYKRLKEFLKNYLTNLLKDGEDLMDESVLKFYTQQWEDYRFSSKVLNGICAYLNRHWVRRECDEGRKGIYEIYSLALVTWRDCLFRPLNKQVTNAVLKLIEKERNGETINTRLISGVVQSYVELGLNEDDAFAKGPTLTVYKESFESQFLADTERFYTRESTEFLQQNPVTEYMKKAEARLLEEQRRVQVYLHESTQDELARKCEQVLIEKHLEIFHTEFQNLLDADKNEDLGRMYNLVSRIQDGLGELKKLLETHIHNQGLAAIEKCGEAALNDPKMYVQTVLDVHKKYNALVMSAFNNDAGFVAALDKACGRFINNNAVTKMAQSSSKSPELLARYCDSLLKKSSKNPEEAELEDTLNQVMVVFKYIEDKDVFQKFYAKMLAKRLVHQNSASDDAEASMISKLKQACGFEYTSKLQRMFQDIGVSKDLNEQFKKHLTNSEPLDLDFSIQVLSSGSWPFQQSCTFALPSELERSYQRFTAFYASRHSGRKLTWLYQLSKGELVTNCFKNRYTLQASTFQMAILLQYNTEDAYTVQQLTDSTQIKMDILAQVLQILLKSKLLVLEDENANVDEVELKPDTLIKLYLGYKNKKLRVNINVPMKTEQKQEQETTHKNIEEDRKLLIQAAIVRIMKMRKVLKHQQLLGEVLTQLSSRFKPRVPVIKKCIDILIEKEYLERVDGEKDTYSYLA

[11] = target: T2, Cullin-5 (Homo sapiens) (UniProt Q93034); assay: Inhibition of cullin5 neddylation in UBC/DCN1 overactivated human MGC-803 cells at 0.3 to 10 uM incubated for 24 hrs by Western blot analysis; format: cell-based; conditions: dose 0.3-10 µM; outline: as §1
T2 sequence (whole entry): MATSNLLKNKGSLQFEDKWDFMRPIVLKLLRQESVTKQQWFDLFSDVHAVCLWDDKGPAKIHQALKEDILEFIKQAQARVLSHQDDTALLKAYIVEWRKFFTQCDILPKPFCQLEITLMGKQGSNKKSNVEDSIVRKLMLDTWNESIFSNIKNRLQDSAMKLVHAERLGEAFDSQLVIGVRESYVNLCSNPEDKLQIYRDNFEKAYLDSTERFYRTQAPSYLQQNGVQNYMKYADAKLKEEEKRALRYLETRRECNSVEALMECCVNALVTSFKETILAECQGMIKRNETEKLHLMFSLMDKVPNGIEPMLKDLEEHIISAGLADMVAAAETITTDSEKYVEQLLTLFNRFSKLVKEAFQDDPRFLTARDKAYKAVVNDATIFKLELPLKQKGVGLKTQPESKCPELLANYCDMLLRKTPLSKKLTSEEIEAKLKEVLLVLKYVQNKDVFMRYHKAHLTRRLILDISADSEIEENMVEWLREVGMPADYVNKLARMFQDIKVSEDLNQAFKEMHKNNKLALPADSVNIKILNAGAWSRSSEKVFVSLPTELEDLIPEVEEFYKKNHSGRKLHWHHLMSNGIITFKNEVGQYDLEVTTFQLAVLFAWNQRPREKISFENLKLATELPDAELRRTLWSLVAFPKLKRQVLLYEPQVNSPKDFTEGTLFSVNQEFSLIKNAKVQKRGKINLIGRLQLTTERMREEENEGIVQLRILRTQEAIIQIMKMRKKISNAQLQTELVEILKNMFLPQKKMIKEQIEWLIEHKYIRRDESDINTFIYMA

[12] = target: Cullin-4B (Homo sapiens) (UniProt Q13620); assay: Inhibition of cullin4B neddylation in UBC/DCN1 overactivated human MGC-803 cells at 0.3 to 10 uM incubated for 24 hrs by Western blot analysis; format: cell-based; conditions: dose 0.3-10 µM; outline: as §1
Sequence of Cullin-4B (Homo sapiens) (Q13620 whole entry): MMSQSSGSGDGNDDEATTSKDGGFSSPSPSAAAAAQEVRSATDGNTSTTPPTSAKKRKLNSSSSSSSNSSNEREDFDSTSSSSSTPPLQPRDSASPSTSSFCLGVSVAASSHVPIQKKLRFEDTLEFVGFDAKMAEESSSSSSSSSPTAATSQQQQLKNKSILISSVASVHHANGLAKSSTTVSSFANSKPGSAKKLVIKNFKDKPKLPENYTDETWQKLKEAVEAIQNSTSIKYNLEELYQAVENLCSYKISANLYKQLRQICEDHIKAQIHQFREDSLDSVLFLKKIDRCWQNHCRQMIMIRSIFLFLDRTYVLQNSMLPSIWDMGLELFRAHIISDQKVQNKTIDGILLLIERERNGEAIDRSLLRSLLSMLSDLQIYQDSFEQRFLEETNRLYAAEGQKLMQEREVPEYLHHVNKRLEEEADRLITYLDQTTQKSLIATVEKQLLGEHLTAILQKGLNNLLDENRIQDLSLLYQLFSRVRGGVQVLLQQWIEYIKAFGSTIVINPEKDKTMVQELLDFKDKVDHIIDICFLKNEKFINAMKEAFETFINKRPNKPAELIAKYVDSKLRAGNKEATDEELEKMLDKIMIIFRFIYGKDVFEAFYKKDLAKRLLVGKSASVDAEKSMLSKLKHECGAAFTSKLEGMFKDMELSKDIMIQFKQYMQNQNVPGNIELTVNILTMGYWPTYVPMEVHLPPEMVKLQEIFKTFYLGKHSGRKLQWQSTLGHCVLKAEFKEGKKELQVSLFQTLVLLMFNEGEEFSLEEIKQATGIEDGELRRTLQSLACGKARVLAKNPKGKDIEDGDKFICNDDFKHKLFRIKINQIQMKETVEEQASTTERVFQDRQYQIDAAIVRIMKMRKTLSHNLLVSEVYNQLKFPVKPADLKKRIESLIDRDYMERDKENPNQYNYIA

[13] = target: Cullin-4A (Homo sapiens) (UniProt Q13619); assay: Inhibition of cullin4A neddylation in UBC/DCN1 overactivated human MGC-803 cells at 0.3 to 10 uM incubated for 24 hrs by Western blot analysis; format: cell-based; conditions: dose 0.3-10 µM; outline: as §1
Sequence of Cullin-4A (Homo sapiens) (Q13619 whole entry): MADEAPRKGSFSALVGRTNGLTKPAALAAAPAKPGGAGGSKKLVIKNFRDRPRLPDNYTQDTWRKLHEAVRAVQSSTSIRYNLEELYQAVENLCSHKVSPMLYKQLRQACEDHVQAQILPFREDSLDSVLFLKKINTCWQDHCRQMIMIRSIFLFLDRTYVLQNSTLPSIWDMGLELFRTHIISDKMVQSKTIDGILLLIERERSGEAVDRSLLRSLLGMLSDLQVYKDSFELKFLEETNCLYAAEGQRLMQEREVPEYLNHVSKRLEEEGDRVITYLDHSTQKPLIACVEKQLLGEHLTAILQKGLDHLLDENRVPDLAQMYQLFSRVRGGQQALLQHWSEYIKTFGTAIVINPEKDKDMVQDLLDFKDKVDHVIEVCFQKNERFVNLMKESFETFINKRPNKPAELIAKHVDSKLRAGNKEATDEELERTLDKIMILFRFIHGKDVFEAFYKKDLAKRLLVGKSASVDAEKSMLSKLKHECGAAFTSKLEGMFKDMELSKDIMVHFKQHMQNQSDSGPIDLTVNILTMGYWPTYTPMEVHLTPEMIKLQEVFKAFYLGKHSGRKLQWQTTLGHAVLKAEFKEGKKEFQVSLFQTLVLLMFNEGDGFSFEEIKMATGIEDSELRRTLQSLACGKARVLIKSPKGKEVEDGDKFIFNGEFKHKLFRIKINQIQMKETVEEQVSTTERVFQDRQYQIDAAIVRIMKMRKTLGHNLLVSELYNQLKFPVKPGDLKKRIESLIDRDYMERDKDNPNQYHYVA

[14] = system: MGC-803; assay: Inhibition of cullin2 neddylation in UBC/DCN1 overactivated human MGC-803 cells at 0.3 to 10 uM incubated for 24 hrs by Western blot analysis; format: cell-based; conditions: dose 0.3-10 µM; outline: as §1
[15] = system: MGC-803; assay: Induction of NRF2 accumulation in human MGC-803 cells 0.01 to 10 uM incubated for 24 hrs by Western blot analysis; format: functional, cell-based; conditions: dose 0.01-10 µM; outline: as §1
[16] = target: T2, Cullin-5 (Homo sapiens); assay: Inhibition of cullin5 neddylation in UBC/DCN1 overactivated human MGC-803 cells at 1 uM incubated for 24 hrs by Western blot analysis; format: cell-based; outline: as §1
[17] = target: Cullin-4B (Homo sapiens) (UniProt Q13620); assay: Inhibition of cullin4B neddylation in UBC/DCN1 overactivated human MGC-803 cells at 1 uM incubated for 24 hrs by Western blot analysis; format: cell-based; outline: as §1
[18] = target: Cullin-4A (Homo sapiens) (UniProt Q13619); assay: Inhibition of cullin4A neddylation in UBC/DCN1 overactivated human MGC-803 cells at 1 uM incubated for 24 hrs by Western blot analysis; format: cell-based; outline: as §1
[19] = system: MGC-803; assay: Inhibition of cullin3 neddylation in UBC/DCN1 overactivated human MGC-803 cells at 1 uM incubated for 24 hrs by Western blot analysis; format: cell-based; outline: as §1
[20] = system: MGC-803; assay: Inhibition of cullin2 neddylation in UBC/DCN1 overactivated human MGC-803 cells at 1 uM incubated for 24 hrs by Western blot analysis; format: cell-based; outline: as §1
[21] = target: Cullin-1 (Homo sapiens) (UniProt Q13616); assay: Inhibition of cullin1 neddylation in UBC/DCN1 overactivated human MGC-803 cells at 1 uM incubated for 24 hrs by Western blot analysis; format: cell-based; outline: as §1
[22] = system: MGC-803; assay: Induction of p21 accumulation in human MGC-803 cells 0.03 to 3 uM incubated for 24 hrs by Western blot analysis; format: functional, cell-based; conditions: dose 0.03-3 µM; outline: as §1
[23] = system: MGC-803; assay: Induction of p27 accumulation in human MGC-803 cells 0.03 to 3 uM incubated for 24 hrs by Western blot analysis; format: functional, cell-based; conditions: dose 0.03-3 µM; outline: as §1
[24] = system: MGC-803; assay: Induction of NRF2 accumulation in human MGC-803 cells 0.03 to 3 uM incubated for 24 hrs by Western blot analysis; format: functional, cell-based; conditions: dose 0.03-3 µM; outline: as §1
[25] = system: MGC-803; assay: Induction of ROS generation in human MGC-803 cells at 3 uM incubated for 24 hrs by DCFH-DA staining based flow cytometry analysis (reference value: 1.4%); format: functional
[26] = system: MGC-803; assay: Induction of ROS generation in human MGC-803 cells at 1 uM incubated for 24 hrs by DCFH-DA staining based flow cytometry analysis (reference value: 1.4%); format: functional
[27] = system: MGC-803; assay: Induction of ROS generation in human MGC-803 cells at 0.3 uM incubated for 24 hrs by DCFH-DA staining based flow cytometry analysis (reference value: 1.4%); format: functional
[28] = system: MGC-803; assay: Inhibition of cullin3 neddylation in UBC/DCN1 overactivated human MGC-803 cells at 0.3 to 10 uM incubated for 24 hrs by Western blot analysis; format: cell-based; conditions: dose 0.3-10 µM; outline: as §1

T1 sequence (Q96GG9 whole entry, the tested form may be a part): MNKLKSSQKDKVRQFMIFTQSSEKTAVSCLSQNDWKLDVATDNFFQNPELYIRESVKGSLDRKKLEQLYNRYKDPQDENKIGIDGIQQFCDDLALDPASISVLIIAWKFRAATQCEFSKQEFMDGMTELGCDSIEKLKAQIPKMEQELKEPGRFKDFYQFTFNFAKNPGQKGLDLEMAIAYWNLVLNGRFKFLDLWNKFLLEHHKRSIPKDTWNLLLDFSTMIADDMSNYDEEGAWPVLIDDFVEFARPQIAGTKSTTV
T1 sequence (P61081 whole entry, further chain, the tested form may be a part): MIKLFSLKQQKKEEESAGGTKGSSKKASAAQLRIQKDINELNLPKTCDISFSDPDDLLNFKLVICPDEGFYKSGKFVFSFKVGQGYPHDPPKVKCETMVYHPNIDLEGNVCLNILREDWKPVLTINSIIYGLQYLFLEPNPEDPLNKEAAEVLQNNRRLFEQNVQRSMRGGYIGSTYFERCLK

IC50 [1] [nM]	Structure (SMILES)	other results
192	Cc1cc(Sc2nnnn2CCN(C)C)n2nc(SCc3c(Cl)cccc3Cl)nc2n1	–
–	CCCCN1CCC(N(Cc2ccccc2)C(=O)Nc2ccc(Cl)c(Cl)c2)CC1	IC50 [2]: 60 nM; Activity [3]: 0.2%; Activity [4]: 0.5%; Activity [5]: 0.7%
–	CCC(=O)N[C@@H](Cc1nc2ccc(C(C)C)cc2s1)C(=O)N[C@H](CNC(=O)CCN1CCOCC1)C1CCCCC1	Activity [6]: 1.3%; Activity [7]: 0.7%; Activity [8]: 1.3%; inhibition [9]: Dose-Dependent Effect; inhibition [10]: inactive; inhibition [11]: inactive; inhibition [12]: inactive; inhibition [13]: inactive; inhibition [14]: inactive; Activity [15]: Active
58	Cc1cc(Sc2nnnn2CCN(C)C)n2nc(SCC3CCCCC3)nc2n1	–
654	Cc1cc(Sc2nnnn2CCN(C)C)n2nc(SCc3ccccc3C(F)(F)F)nc2n1	–
–	NS(=O)(=O)OC[C@@H]1C[C@@H](n2ccc3c(N[C@H]4CCc5ccccc54)ncnc32)C[C@@H]1O	inhibition [16]: Active; inhibition [17]: Active; inhibition [18]: Active; inhibition [19]: Active; inhibition [20]: Active; inhibition [21]: Active; Activity [22]: Active; Activity [23]: Active; Activity [24]: Active
22	Cc1cc(Sc2nnnn2CCN(C)C)n2nc(SCc3ccccc3)nc2n1	–
15	Cc1cc(Sc2nnnn2CCN(C)C)n2nc(SCc3ccc(Br)cc3)nc2n1	–
438	Cc1cc(Sc2nnnn2CCN(C)C)n2nc(SCCc3ccccc3)nc2n1	–
214	CCCSc1nc2nc(C)cc(Sc3nnnn3CCN(C)C)n2n1	–
22	Cc1cc(Sc2nnnn2CCN(C)C)n2nc(SCc3ccc(F)c(Cl)c3)nc2n1	–
1080	Cc1cc(Sc2nnnn2CCN(C)C)n2nc(SCc3cccc(C(F)(F)F)c3)nc2n1	–
1360	CC(C)c1cc(Sc2nnnn2CCN(C)C)n2ncnc2n1	–
195	Cc1cc(Sc2nnnn2CCN(C)C)n2nc(SCc3cccc(Br)c3)nc2n1	–
268	Cc1cc(Sc2nnnn2CCN(C)C)n2nc(SC(C)C)nc2n1	–
79	C#CCSc1nc2nc(-c3ccccc3)cc(Sc3nnnn3CCN(C)C)n2n1	–
5820	Cn1nnnc1Sc1cc(-c2ccccc2)nc2ncnn12	–
39	Cc1cc(Sc2nnnn2CCN(C)C)n2nc(SCc3ccc([N+](=O)[O-])cc3)nc2n1	–
4210	Cc1cc(Sc2nnnn2CCN(C)C)n2nccc2n1	–
209	Cc1cc(Sc2nnnn2CCN(C)C)n2nc(SCc3cccc4ccccc34)nc2n1	–
28	COc1ccc(CSc2nc3nc(C)cc(Sc4nnnn4CCN(C)C)n3n2)cc1	–
3360	Cc1nc2nc(SCc3ccc(Cl)cc3)nn2c(Sc2nnnn2CCN(C)C)c1C	–
24	Cc1cc(Sc2nnnn2CCN(C)C)n2nc(SCc3ccccc3[N+](=O)[O-])nc2n1	–

IC50 [1] [nM]	Structure (SMILES)	other results
> 50000	CN(C)CCn1nnnc1Sc1ncnc2ccsc12	–
3880	Oc1ccc(-n2nnnc2Sc2cc(-c3ccccc3)nc3ncnn23)cc1	–
130	CN(C)CCn1nnnc1Sc1cc(-c2ccccc2)nc2ncnn12	–
51	Cc1cc(Sc2nnnn2CCN(C)C)n2ncnc2n1	–
824	Cc1cc(Sc2nnnn2CCN(C)C)n2nc(SCc3ccccc3Br)nc2n1	–
4890	Cc1cc(Sc2nnnn2CCN(C)C)n2nc(SCc3csc4ccc(Cl)cc34)nc2n1	–
17	Cc1cc(Sc2nnnn2CCN(C)C)n2nc(SCc3ccc(Cl)c(F)c3)nc2n1	–
59	Cc1cc(Sc2nnnn2CCN(C)C)n2nc(SCC3CC3)nc2n1	–
186	Cc1cc(Sc2nnnn2CCN(C)C)n2nc(SCc3ccc(C(F)(F)F)cc3)nc2n1	–
309	Cc1cc(Sc2nnnn2CCN(C)C)n2nc(SCc3cc(=O)oc4c3ccc3ccccc34)nc2n1	–
> 50000	COCCOc1cc2ncnc(Sc3nnnn3CCN(C)C)c2cc1OCCOC	–
127	CN(C)CCn1nnnc1Sc1cc(C2CC2)nc2ncnn12	–
> 50000	CCCCCc1c(C)nc2nc(SCc3ccc(Cl)cc3)nn2c1Sc1nnnn1CCN(C)C.Cl	Activity [25]: 0.7%; Activity [26]: 2.6%; Activity [27]: 2.5%; inhibition [10]: inactive; inhibition [28]: inactive; inhibition [11]: inactive; inhibition [12]: inactive; inhibition [13]: inactive; inhibition [14]: inactive
16	Cc1cc(Sc2nnnn2CCN(C)C)n2nc(SCc3ccc(F)cc3)nc2n1	–
137	C=CCSc1nc2nc(C)cc(Sc3nnnn3CCN(C)C)n2n1	–
61	CN(C)CCn1nnnc1Sc1c2c(nc3ncnn13)CCC2	–
15800	c1ccc(-c2cc(Sc3nnnn3-c3ccccc3)n3ncnc3n2)cc1	–
532	Cc1cc(Sc2nnnn2CCN(C)C)n2nc(SCCCc3ccccc3)nc2n1	–
290	CN(C)CCn1nnnc1Sc1cc(-c2ccccc2)nc2nc(SCc3ccccc3)nn12	–
67	C#CCSc1nc2nc(C)cc(Sc3nnnn3CCN(C)C)n2n1	–
352	CCc1cc(Sc2nnnn2CCN(C)C)n2nc(SCc3ccccc3)nc2n1	–
78	Cc1ccc(CSc2nc3nc(C)cc(Sc4nnnn4CCN(C)C)n3n2)cc1	–
706	CCc1cc(Sc2nnnn2CCN(C)C)n2ncnc2n1	–

Source: ChEMBL document CHEMBL5260843 (J Med Chem, 2019)
